From ChEMBL document CHEMBL1143864, “Design and synthesis of potent antileishmanial cycloalkylidene-substituted ether phospholipid derivatives” (J Med Chem, 2008)

Key:
Leishmania infantum [1] = test: Antileishmanial activity against Leishmania infantum MHOM/TN/80/IPT1/LEM235 promastigotes; assay type: functional, organism-based
Summary of the method: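 Promastigotes grown in RPMI 1640 with 10% FCS, L-glutamine and antibiotics at 26 °C. Compounds, 65 mM stock in DMSO/ethanol 50/50, diluted 5-fold in medium (100 to 0.8 µM). Culture at 2 × 10^6 cells/mL mixed 1:1 with compound, 72 h at 26 °C. PI/SYBR-14 live/dead staining, flow cytometry, ≥10 000 cells; IC50 per Hills et al.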

[2] = Toxicity in human erythrocytes assessed as hemolysis at 100 uM; assay type: cell-based, Erythrocyte; conditions: read-out: Activity
Summary of the method: (§1)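 Washed erythrocytes from EDTA blood of healthy volunteers mixed 1:1 with compound in PBS (100 to 6.25 µM), 1 h at 37 °C. After centrifugation, supernatant absorbance read at 550 nm (reference 625 nm). Hemolysis % = (A − A0)/(Amax − A0) × 100, with PBS background and water as 100% lysis.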

THP-1 [3] = test: Cytotoxicity against human THP1 cells after 72 hrs; assay type: cell-based; conditions: THP-1, 72 h
Leishmania donovani = test: Antileishmanial activity against Leishmania donovani MHOM/IN/80/DD8/LEM703 promastigotes
[4] = Toxicity in human erythrocytes assessed as hemolysis; assay type: cell-based, Erythrocyte; summary of the method: as §1
[5] = Toxicity in human erythrocytes assessed as hemolysis at 500 uM; assay type: cell-based, Erythrocyte; conditions: read-out: Activity
Leishmania infantum [6] = test: Antileishmanial activity against Leishmania infantum MHOM/TN/80/IPT1/LEM235 intracellular amastigotes; assay type: functional, organism-based
Summary of the method: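 THP-1 cells differentiated with retinoic acid for 3 days, infected with L. infantum promastigotes (1:4, 37 °C, 5% CO2) overnight. Free parasites removed on Histopaque 1077. Infected cells at 4 × 10^5 cells/mL mixed 1:1 with compound, 72 h at 37 °C/5% CO2. Percent infected cells counted by Giemsa microscopy; IC50 as for promastigotes.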

THP-1 [7] = test: Cytotoxicity against human THP1 cells at 50 uM after 72 hrs; assay type: cell-based; conditions: thp-1, 72 h
Summary of the method: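 THP-1 monocytes in RPMI 1640/10% FCS at 1 × 10^6 cells/mL incubated 72 h with compound (50 to 1.56 µM). Dual PI/SYBR-14 staining; alive/dead ratio by flow cytometry, excitation 488 nm, read at 545 and 645 nm. At least 10 000 cells per sample, each staining experiment repeated thrice.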

[8] = Half life in human; assay type: ADME, organism-based; conditions: in vivo

SMILES | IC50 (Leishmania infantum [1]) | IC50 (Leishmania donovani) | IC50 (Leishmania infantum [6]) | half-life [8] | hemolysis at 100 µM [2] | IC50 (THP-1 [3]) | HC50 [4] | hemolysis at 500 µM [5] | Activity (THP-1 [7])
C[N+]1(C)C2CCC1CC(=CCOP(=O)([O-])OCCCCCCCCCCC=C1C3CC4CC(C3)CC1C4)C2 | > 100 µM | 41.6 µM | 9.1 µM | – | 82.3% | 147 µM | 61.3 µM | 100% | –
C[N+]1(CCOP(=O)([O-])OCCCCCCCCCCC=C2CCCCCCCCCCCCCC2)CCCCC1 | 84.5 µM | 65.9 µM | 3.6 µM | – | 36% | 72.6 µM | > 100 µM | 51.4% | –
C[N+]1(CCOP(=O)([O-])OCCCCC=C2CCCCCCCCCCCCCC2)CCCCC1 | 1.7 µM | 2 µM | 4.1 µM | – | 71.6% | 272 µM | 68.4 µM | 100% | –
C[N+](C)(C)CCOP(=O)([O-])OCCCCC=C1CCCCCCCCC1 | 76.8 µM | < 3.2 µM | 3.3 µM | – | 2.1% | 349 µM | > 100 µM | 41.8% | –
C[N+](C)(C)CCOP(=O)([O-])OCCCCCCCCCCC=C1CCCCCCCCC1 | 2.9 µM | 1 µM | 0.11 µM | – | 25.5% | 37.9 µM | > 100 µM | 43% | –
C[N+]1(CCOP(=O)([O-])OCCCCC=C2CCCCCCCCCCCCCC2)CCOCC1 | 1.8 µM | 1.94 µM | 4.4 µM | – | 45.4% | 372 µM | > 100 µM | 88.3% | –
C[N+](C)(C)[C@H]1CCCC[C@@H]1OP(=O)([O-])OCCCCC=C1CCCCCCCCCCCCCC1 (relative stereo) | > 100 µM | 6 µM | 1.6 µM | – | 60.7% | 88.5 µM | 76.7 µM | 100% | –
C[N+]1(CCOP(=O)([O-])OCCCCCC2CCCCCCCCCCCCCC2)CCCCC1 | 2.8 µM | 1 µM | 1 µM | – | 28.7% | 333 µM | > 100 µM | 80.8% | –
CCCCCCCCCCCCCCCCOP(=O)([O-])O[C@@H]1CCCC[C@H]1[N+](C)(C)C (relative stereo) | > 100 µM | 71.9 µM | 1.7 µM | – | 20.4% | 21.3 µM | > 100 µM | 55.4% | –

Further lines, with some results ahead:

IC50 (Leishmania infantum [1]) | IC50 (Leishmania donovani) | IC50 (Leishmania infantum [6]) | half-life [8] | SMILES | hemolysis at 100 µM [2] | IC50 (THP-1 [3]) | HC50 [4] | hemolysis at 500 µM [5] | Activity (THP-1 [7])
1.4 µM | 0.9 µM | 0.7 µM | – | C[N+](C)(C)CCOP(=O)([O-])OCCCCCC1CCCCCCCCCCCCCC1 | 8.7% | > 500 µM | > 100 µM | 100% | Non-toxic
< 3.1 µM | < 3.1 µM | 0.2 µM | – | C[N+](C)(C)[C@H]1CCC[C@@H]1OP(=O)([O-])OCCCCC=C1CCCCCCCCCCCCCC1 (relative stereo) | 80.5% | 75.4 µM | 44.3 µM | 100% | –
100 µM | 68.2 µM | 0.75 µM | – | C[N+](C)(C)CCOP(=O)([O-])OCCCCCCCCCCC=C1CCCCCCCCCCCCCC1 | 17.7% | 37.7 µM | 100 µM | 100% | –
44.3 µM | 41.1 µM | 5.2 µM | – | C[N+](C)(C)CC#CCOP(=O)([O-])OCCCCCCCCCCC=C1C2CC3CC(C2)CC1C3 | – | 75 µM | 100 µM | 100% | –
38 µM | 3.9 µM | 0.3 µM | – | C[N+](C)(C)[C@@H]1CCC[C@H]1OP(=O)([O-])OCCCCCCCCCCC=C1C2CC3CC(C2)CC1C3 (relative stereo) | 30.8% | 75 µM | > 100 µM | 100% | –
> 100 µM | 54.3 µM | 3.3 µM | – | CCCCCCCCCCCCCCCCOP(=O)([O-])O[C@@H]1CCC[C@H]1[N+](C)(C)C (relative stereo) | 100% | 34.1 µM | 43.1 µM | 100% | –
23.9 µM | 8.7 µM | 6.7 µM | 100 h | CCCCCCCCCCCCCCCCOP(=O)([O-])OCC[N+](C)(C)C [MILTEFOSINE] | 96.1% | 28.6 µM | – | 100% | Toxic
1.9 µM | 1 µM | 0.4 µM | – | C[N+]1(CCOP(=O)([O-])OCCCCCC2CCCCCCCCCCCCCC2)CCOCC1 | 34.8% | 244 µM | > 100 µM | 81.1% | –
> 100 µM | 16.1 µM | 1.1 µM | – | C[N+](C)(C)[C@@H]1CCCC[C@H]1OP(=O)([O-])OCCCCCCCCCCC=C1CCCCC1 (relative stereo) | 81.6% | 28.7 µM | 59.8 µM | 100% | –
2.2 µM | 2.3 µM | 3.8 µM | – | C[N+](C)(C)CCOP(=O)([O-])OCCCCC=C1CCCCCCCCCCCCCC1 | 38% | 154 µM | > 100 µM | 57.4% | –
> 100 µM | 8.6 µM | 1.1 µM | – | C[N+](C)(C)[C@@H]1CCC[C@H]1OP(=O)([O-])OCCCCCCCCCCC=C1CCCCC1 (relative stereo) | 66.4% | 30.7 µM | 76.3 µM | 100% | –
> 100 µM | 16.6 µM | 0.8 µM | – | C[N+](C)(C)[C@@H]1CCCC[C@H]1OP(=O)([O-])OCCCCCCCCCCC=C1C2CC3CC(C2)CC1C3 (relative stereo) | 66.8% | 39.7 µM | 66.6 µM | 100% | –
21.7 µM | < 3.13 µM | 2.2 µM | – | C[N+](C)(C)CCOP(=O)([O-])OCCCCCC1CCCCCCCCC1 | 1.7% | 363 µM | > 100 µM | 100% | –
50.2 µM | 41.5 µM | 0.9 µM | – | C[N+]1(CCOP(=O)([O-])OCCCCCCCCCCC=C2CCCCCCCCCCCCCC2)CCOCC1 | 16.9% | 36.2 µM | > 100 µM | 100% | –
